Common to all, as to assay type: nucleic-acid assay
Experiment [1] has as its system Nucleic Acid. Put plainly: Inhibitory concentration required to displace DNA-bound ethidium bromide molecules bound to CA12 (5''-CGCGAATTCGCG)2; NI denotes no inhibition. An outline of the steps:
(§1)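 Ethidium bromide displacement at 25 °C: duplex DNA (1 μM) and ethidium bromide (1 μM) in 20 mM Tris–HCl, pH 8.0, containing 1 mM MgCl2. Ligand titrated from 0 to 10 μM. Fluorescence read at λex 546 nm, λem 590 nm. IC50 is the concentration displacing 50% of DNA-bound ethidium, expressed as the dimer complex except for Hoechst 33258.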

The test system of experiment [2] is Nucleic Acid. Put plainly: Inhibitory concentration required to displace DNA-bound ethidium bromide molecules bound to CT12 (5''-CGTAGCGCTACG)2; NI denotes no inhibition. Put shortly: as §1
The test system of experiment [3] is Nucleic Acid. Put plainly: Inhibitory concentration required to displace DNA-bound ethidium bromide molecules bound to CA12 (5''-CGCGAATTCGCG)2. Put shortly: as §1
Experiment [4] has as its system Nucleic Acid. Description: Inhibitory concentration required to displace DNA-bound ethidium bromide molecules bound to CT12 (5''-CGTAGCGCTACG)2. An outline of the steps:
as §1

Experiment [5] deals with Nucleic Acid. Description: Inhibitory concentration required to displace one of two DNA-bound ethidium bromide molecules bound to CT12 (5''-CGTAGCGCTACG)2. Put shortly:
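Ethidium bromide displacement at 25 °C. CT12 duplex (1 μM) and ethidium bromide (1 μM) in 20 mM Tris–HCl, pH 8.0, with 1 mM MgCl2. Ligand titrated from 0 to 10 μM. Fluorescence read at λex 546 nm, λem 590 nm. IC50 is the concentration that displaces 50% of DNA-bound ethidium, expressed as dimer complex.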

By IC50 is commonly meant the concentration that gives 50% inhibition. The low end stands for greater potency, the high end for weaker potency. Turning to `C[C@H]1CC(=O)c2c(cc3cc(O)cc(O)c3c2O)C1`, the IC50 result in experiment [1] and in experiment [2] was “Not Active” each time.
For `CCCCCC[C@@H]1C(=O)c2c(cc3cc(O)cc(O)c3c2O)C[C@H]1C`, the IC50 in experiment [3] and in experiment [4] was 3000 nM each time.
Turning to `CCCCC/C=C1/C(=O)c2c(cc3cc(O)cc(O)c3c2O)C[C@H]1C`, the IC50 in experiment [3] and in experiment [4] was 2500 nM each time.
As for `CCCCCC[C@H]1C(=O)c2c(cc3cc(O)cc(O)c3c2O)C[C@H]1C`, the IC50 in experiment [3] came to 2500 nM; in experiment [4] it was 3000 nM.
As for `CCCCCC(O)C1C(=O)c2c(cc3cc(O)cc(O)c3c2O)C[C@H]1C` (stereo partly specified), the figures for the IC50 in experiment [3] and in experiment [4] were 4500 nM and 6500 nM, respectively.
Regarding `CCCCCCC1C(=O)c2c(cc3cc(O)cc(O)c3c2O)C[C@H]1C` (stereo partly specified), the IC50 in experiment [3] was 3000 nM; in experiment [4], 3500 nM.
`CO[C@@H]1[C@H](O)C[C@@H](O[C@@H]2C[C@H](Oc3cc4cc5c(c(O)c4c(O)c3C)C(=O)[C@@H](O[C@H]3C[C@@H](O[C@H]4C[C@@H](O[C@H]6C[C@](C)(O)[C@@H](OC(C)=O)[C@H](C)O6)[C@H](O)[C@@H](C)O4)[C@H](O)[C@@H](C)O3)[C@H]([C@H](OC)C(=O)[C@@H](O)[C@@H](C)O)C5)O[C@H](C)[C@@H]2OC(C)=O)O[C@@H]1C` [CHROMOMYCIN A3]: the IC50 worked out at 9000 nM in experiment [3] and 3000 nM in experiment [5].
For `CN1CCN(c2ccc3[nH]c(-c4ccc5[nH]c(-c6ccc(O)cc6)nc5c4)nc3c2)CC1` [HOECHST 33258], the values for the IC50 in experiment [3] and in experiment [4] were 1000 nM and above 20000 nM, respectively.

Source of the values: ChEMBL document CHEMBL1137035, “New DNA binding ligands as a model of chromomycin A3” (Bioorg Med Chem Lett, 2004).
